Results published in ChEMBL document CHEMBL3734683, “Synthesis and pharmacological screening of a large library of 1,3,4-thiadiazolines as innovative therapeutic tools for the treatment of prostate cancer and melanoma” (2015).
Activity calls are given as the source filed them. The calls are words filed in the database; no cut-off is given here.

What was measured:
PC-3 [1] = test: Antiproliferative activity against human PC3 cells assessed as reduction in cell viability at 0.5 to 100 uM after 72 hrs by MTT assay; assay type: functional, cell-based
Summary of the method: (§1)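 Cells plated, compound added after 24 h (DMSO dilution into culture medium), in triplicate; after 72 h, MTT added for 4 h. Controls were cells in medium alone; blanks were medium-only wells. Viability expressed as percent of viable cells versus control, mean of at least three independent assays.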

SK-MEL-28 [2] = test: Antiproliferative activity against human SK-MEL-28 cells assessed as reduction in cell viability at 5 to 50 uM after 72 hrs by MTT assay; assay type: functional, cell-based; summary of the method: as §1
SK-MEL-5 [3] = test: Antiproliferative activity against human SK-MEL-5 cells assessed as reduction in cell viability at 5 to 50 uM after 72 hrs by MTT assay; assay type: functional, cell-based; summary of the method: as §1
PC-3 [4] = test: Reduction in cyclin D1 protein level in human PC3 cells at 5 uM after 24 hrs by RT-PCR analysis relative to control; assay type: functional, cell-based
[5] = Cell cycle arrest in human PC3 cells assessed as accumulation of cells with 4N DNA at 5 uM after 96 hrs by propidium iodide staining-based FACS analysis; assay type: functional; details: PC-3
SK-MEL-5 [6] = test: Cell cycle arrest in human SK-MEL-5 cells assessed as accumulation of cells with 4N DNA at 5 uM after 96 hrs by propidium iodide staining-based FACS analysis; assay type: functional
SK-MEL-5 [7] = test: Cell cycle arrest in human SK-MEL-5 cells assessed as accumulation at G2/M phase at 5 uM after 24 hrs by propidium iodide staining-based FACS analysis; assay type: functional
SK-MEL-28 [8] = test: Cell cycle arrest in human SK-MEL-28 cells assessed as accumulation of cells with 4N DNA at 5 uM after 96 hrs by propidium iodide staining-based FACS analysis; assay type: functional
SK-MEL-28 [9] = test: Cell cycle arrest in human SK-MEL-28 cells assessed as accumulation at G2/M phase at 5 uM after 24 hrs by propidium iodide staining-based FACS analysis; assay type: functional
SK-MEL-5 [10] = test: Reduction in cyclin D1 protein level in human SK-MEL-5 cells at 5 uM after 24 hrs by RT-PCR analysis relative to control; assay type: functional, cell-based
[11] = Cell cycle arrest in human PC3 cells assessed as accumulation at G2/M phase at 5 uM after 24 hrs by propidium iodide staining-based FACS analysis; assay type: functional; details: PC-3
[12] = Cytotoxicity against human PC3 cells assessed as cell viability at 5 uM after 72 hrs by tryphan blue staining based microscopy (reference value: 95 to 98 %); assay type: functional; details: PC-3, 72 h, read-out: Activity
SK-MEL-28 [13] = test: Reduction in cyclin D1 mRNA expression in human SK-MEL-28 cells at 5 uM after 24 hrs by RT-PCR analysis relative to control
[14] = Cytotoxicity against human PC3 cells assessed as cell viability at 100 nM after 72 hrs by tryphan blue staining-based microscopy (reference value: 95 to 98 %); assay type: functional; details: PC-3, 72 h, read-out: Activity

CC(=O)NC1=NN(C(C)=O)C(C)(c2ccc(OC(C)=O)cc2)S1 (stereo not given)
Activity (PC-3 [1]): Active

CCC(=O)NC1=NN(C(=O)CC)C(CC)(c2ccccc2)S1 (stereo not given)
Activity (PC-3 [1]): Active

C=CCCC1(C)SC(NC(=O)CC)=NN1C(=O)CC (stereo not given)
Activity (SK-MEL-28 [2]): Active
Activity (SK-MEL-5 [3]): Active

CC(=O)NC1=NN(C(C)=O)C(C)(c2cccs2)S1 (stereo not given)
Activity (PC-3 [1]): Active

CCC1(c2ccccc2)SC(NC(C)=O)=NN1C(C)=O (stereo not given)
Activity (SK-MEL-28 [2]): Active
Activity (PC-3 [4]): Active
Activity (SK-MEL-5 [3]): Active
Activity [5]: Active
Activity (SK-MEL-5 [6]): Active
Activity (SK-MEL-5 [7]): Active
Activity (SK-MEL-28 [8]): Active
Activity (SK-MEL-28 [9]): Active
Activity (SK-MEL-5 [10]): Active
Activity [11]: Active
viability at 5 µM [12]: 18%
Activity (PC-3 [1]): Active
Activity (SK-MEL-28 [13]): Active

CC(=O)NC1=NN(C(C)=O)C(C)(c2ccccc2)S1 (stereo not given)
Activity (SK-MEL-28 [2]): Active
Activity (PC-3 [4]): Active
Activity (SK-MEL-5 [3]): Active
Activity [5]: Active
Activity (SK-MEL-5 [6]): Active
Activity (SK-MEL-5 [7]): Active
Activity (SK-MEL-28 [8]): Active
Activity (SK-MEL-28 [9]): Active
Activity (SK-MEL-5 [10]): Active
Activity [11]: Active
viability at 5 µM [12]: 25%
Activity (PC-3 [1]): Active
Activity (SK-MEL-28 [13]): Active

CCCCC1(CC)SC(NC(=O)CC)=NN1C(=O)CC (stereo not given)
Activity (PC-3 [1]): Active

CC(=O)NC1=NN(C(C)=O)C(C)(c2cc(F)ccc2F)S1 (stereo not given)
Activity (PC-3 [1]): Active

CC(=O)NC1=NN(C(C)=O)C(C)(c2cccnc2)S1 (stereo not given)
Activity (SK-MEL-28 [2]): Active
Activity (SK-MEL-5 [3]): Active

CC1(c2ccccc2)SC(NC(=O)C(Cl)Cl)=NN1C(=O)C(Cl)Cl (stereo not given)
Activity (SK-MEL-28 [2]): Active
Activity (SK-MEL-5 [3]): Active
Activity (PC-3 [1]): Active

CC(=O)NC1=NN(C(C)=O)C(C)(c2ccccn2)S1 (stereo not given)
Activity (PC-3 [1]): Active

CC(=O)O[C@@]12CO[C@@H]1C[C@H](O)[C@@]1(C)C(=O)[C@H](O)C3=C(C)[C@@H](OC(=O)[C@H](O)[C@@H](NC(=O)OC(C)(C)C)c4ccccc4)C[C@@](O)([C@@H](OC(=O)c4ccccc4)[C@H]21)C3(C)C [DOCETAXEL ANHYDROUS]
viability at 0.1 µM [14]: 32%
